Laboratory results taken from ChEMBL document CHEMBL1268915, “Optimization of a series of dipeptides with a P3 threonine residue as non-covalent inhibitors of the chymotrypsin-like activity of the human 20S proteasome” (Bioorg Med Chem Lett, 2010).
Activity calls are given as the source filed them. No cut-off for these calls is given here.

tested on: not listed separately; assay: Inhibition of chymotrypsin-like activity of human 20s proteasome beta5 subunit in human erythrocyte assessed as hydrolysis of Ac-WLA-AMC fluorogenic substrate; conditions: not given

SMILES	IC50 [nM]
C[C@@H](O)[C@H](NC(=O)c1ccc(OCc2ccccc2)cc1)C(=O)N[C@@H](CCc1ccccc1)C(=O)NCc1ccccc1	68
C=CCNC(=O)[C@H](CCc1ccccc1)NC(=O)[C@@H](NC(=O)c1ccc(OCc2ccccc2)cc1)[C@@H](C)O	100
COc1ccc(CNC(=O)[C@@H](NC(=O)[C@H](Cc2cc(OC)c(OC)c(OC)c2)NC(=O)Cc2cccc(Oc3ccccc3)c2)C(C)C)c(O)c1	15

tested on: not listed separately; assay: (§1) Inhibition of TNF-alpha-induced NF-kappaB activation in human HEK293 cells after 3 hrs by luciferase reporter gene assay; type: cell-based; conditions: HEK293, 3 h
Procedure, shortened: (§2)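 NF-κB-luciferase reporter in HEK293 cells (10,000 per well). Cells were pre-incubated with compound for 1 h, then stimulated with 10 ng/ml TNF-α for 3 h with compound still present. IC50 and percentage inhibition were reported as means of at least three independent experiments.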

SMILES	IC50 [nM]
C[C@@H](O)[C@H](NC(=O)c1ccc(OCc2ccccc2)cc1)C(=O)N[C@@H](CCc1ccccc1)C(=O)NCc1ccccc1	710
C=CCNC(=O)[C@H](CCc1ccccc1)NC(=O)[C@@H](NC(=O)c1ccc(OCc2ccccc2)cc1)[C@@H](C)O	880

tested on: HEK293; assay: as §1; type: cell-based; parameters: concentration or dose not given beside the values; conditions: dose or concentration not given here; procedure, shortened: as §2

SMILES	inhibition [%]
C[C@@H](O)[C@H](NC(=O)c1ccc(OCc2ccccc2)cc1)C(=O)N[C@@H](CCc1ccccc1)C(=O)NCc1ccccc1	68
C=CCNC(=O)[C@H](CCc1ccccc1)NC(=O)[C@@H](NC(=O)c1ccc(OCc2ccccc2)cc1)[C@@H](C)O	99

tested on: not listed separately; assay: Cytotoxicity against human Calu6 cells assessed as cellular ATP level after 72 hrs by luminescence-based ATPlite assay; type: cell-based, Calu-6; conditions: read-out: LC50
Procedure, shortened: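 Calu6 cells, 2000 per well, incubated with compound for 72 h. Viability read as cellular ATP by luminescence (ATPlite). Values are means of at least three independent experiments.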

SMILES	CC50 at 72 h [nM]
C[C@@H](O)[C@H](NC(=O)c1ccc(OCc2ccccc2)cc1)C(=O)N[C@@H](CCc1ccccc1)C(=O)NCc1ccccc1	1400
C=CCNC(=O)[C@H](CCc1ccccc1)NC(=O)[C@@H](NC(=O)c1ccc(OCc2ccccc2)cc1)[C@@H](C)O	2800

tested on: not listed separately; assay: Inhibition of chymotrypsin-like activity of human 20s proteasome beta-1 subunit in human erythrocyte assessed as hydrolysis of Ac-WLA-AMC fluorogenic substrate; conditions: not given

SMILES	IC50 [µM]
C[C@@H](O)[C@H](NC(=O)c1ccc(OCc2ccccc2)cc1)C(=O)N[C@@H](CCc1ccccc1)C(=O)NCc1ccccc1	> 20
C=CCNC(=O)[C@H](CCc1ccccc1)NC(=O)[C@@H](NC(=O)c1ccc(OCc2ccccc2)cc1)[C@@H](C)O	> 20
COc1ccc(CNC(=O)[C@@H](NC(=O)[C@H](Cc2cc(OC)c(OC)c(OC)c2)NC(=O)Cc2cccc(Oc3ccccc3)c2)C(C)C)c(O)c1	> 20

tested on: not listed separately; assay: Inhibition of chymotrypsin-like activity of human 20s proteasome beta2 subunit in human erythrocyte assessed as hydrolysis of Ac-WLA-AMC fluorogenic substrate; conditions: not given

SMILES	IC50 [µM]
C[C@@H](O)[C@H](NC(=O)c1ccc(OCc2ccccc2)cc1)C(=O)N[C@@H](CCc1ccccc1)C(=O)NCc1ccccc1	> 20
C=CCNC(=O)[C@H](CCc1ccccc1)NC(=O)[C@@H](NC(=O)c1ccc(OCc2ccccc2)cc1)[C@@H](C)O	> 20
COc1ccc(CNC(=O)[C@@H](NC(=O)[C@H](Cc2cc(OC)c(OC)c(OC)c2)NC(=O)Cc2cccc(Oc3ccccc3)c2)C(C)C)c(O)c1	> 20

biological target: Cathepsin B (Homo sapiens) (UniProt P07858); assay: Inhibition of human cathepsin B at 100uM; conditions: not given

SMILES	inhibition
C[C@@H](O)[C@H](NC(=O)c1ccc(OCc2ccccc2)cc1)C(=O)N[C@@H](CCc1ccccc1)C(=O)NCc1ccccc1	Active
C=CCNC(=O)[C@H](CCc1ccccc1)NC(=O)[C@@H](NC(=O)c1ccc(OCc2ccccc2)cc1)[C@@H](C)O	Active
COc1ccc(CNC(=O)[C@@H](NC(=O)[C@H](Cc2cc(OC)c(OC)c(OC)c2)NC(=O)Cc2cccc(Oc3ccccc3)c2)C(C)C)c(O)c1	Active

biological target: Procathepsin L (Homo sapiens) (UniProt P07711); assay: Inhibition of human cathepsin L at 100uM; conditions: not given
Sequence (P07711 114-333 limits assumed): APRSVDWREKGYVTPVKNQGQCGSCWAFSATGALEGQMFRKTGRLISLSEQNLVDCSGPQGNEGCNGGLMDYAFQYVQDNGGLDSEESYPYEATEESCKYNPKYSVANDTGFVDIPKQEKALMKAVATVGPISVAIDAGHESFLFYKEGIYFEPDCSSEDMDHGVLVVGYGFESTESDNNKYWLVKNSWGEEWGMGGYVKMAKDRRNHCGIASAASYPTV

SMILES	inhibition
C[C@@H](O)[C@H](NC(=O)c1ccc(OCc2ccccc2)cc1)C(=O)N[C@@H](CCc1ccccc1)C(=O)NCc1ccccc1	Active
C=CCNC(=O)[C@H](CCc1ccccc1)NC(=O)[C@@H](NC(=O)c1ccc(OCc2ccccc2)cc1)[C@@H](C)O	Active
COc1ccc(CNC(=O)[C@@H](NC(=O)[C@H](Cc2cc(OC)c(OC)c(OC)c2)NC(=O)Cc2cccc(Oc3ccccc3)c2)C(C)C)c(O)c1	Active

biological target: T1, Coagulation factor XII (Homo sapiens) (UniProt P00748); assay: Inhibition of human coagulation factor beta 12a at 100 uM; conditions: not given
T1 sequence (whole entry): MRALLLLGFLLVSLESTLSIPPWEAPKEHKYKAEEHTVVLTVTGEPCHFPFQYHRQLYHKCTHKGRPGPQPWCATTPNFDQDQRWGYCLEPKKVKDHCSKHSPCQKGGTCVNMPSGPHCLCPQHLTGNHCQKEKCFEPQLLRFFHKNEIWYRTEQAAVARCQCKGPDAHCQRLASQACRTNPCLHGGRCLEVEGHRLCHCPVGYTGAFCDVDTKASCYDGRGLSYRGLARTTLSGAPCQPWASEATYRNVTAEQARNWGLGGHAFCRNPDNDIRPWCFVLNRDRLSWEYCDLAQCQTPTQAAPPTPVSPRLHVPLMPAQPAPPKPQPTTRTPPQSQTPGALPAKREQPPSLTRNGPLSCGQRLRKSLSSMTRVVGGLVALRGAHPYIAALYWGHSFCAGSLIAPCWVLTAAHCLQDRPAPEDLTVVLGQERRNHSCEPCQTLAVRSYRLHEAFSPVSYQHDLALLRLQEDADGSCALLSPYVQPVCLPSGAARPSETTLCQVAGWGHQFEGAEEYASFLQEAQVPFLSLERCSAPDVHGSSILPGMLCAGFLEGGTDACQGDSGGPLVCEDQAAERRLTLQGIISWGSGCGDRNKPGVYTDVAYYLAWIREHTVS

SMILES	inhibition
C[C@@H](O)[C@H](NC(=O)c1ccc(OCc2ccccc2)cc1)C(=O)N[C@@H](CCc1ccccc1)C(=O)NCc1ccccc1	Active
C=CCNC(=O)[C@H](CCc1ccccc1)NC(=O)[C@@H](NC(=O)c1ccc(OCc2ccccc2)cc1)[C@@H](C)O	Active
COc1ccc(CNC(=O)[C@@H](NC(=O)[C@H](Cc2cc(OC)c(OC)c(OC)c2)NC(=O)Cc2cccc(Oc3ccccc3)c2)C(C)C)c(O)c1	Active

species on record: Homo sapiens; assay: Inhibition of human chymotrypsin at 100 uM; conditions: not given

SMILES	inhibition
C[C@@H](O)[C@H](NC(=O)c1ccc(OCc2ccccc2)cc1)C(=O)N[C@@H](CCc1ccccc1)C(=O)NCc1ccccc1	Active
C=CCNC(=O)[C@H](CCc1ccccc1)NC(=O)[C@@H](NC(=O)c1ccc(OCc2ccccc2)cc1)[C@@H](C)O	Active
COc1ccc(CNC(=O)[C@@H](NC(=O)[C@H](Cc2cc(OC)c(OC)c(OC)c2)NC(=O)Cc2cccc(Oc3ccccc3)c2)C(C)C)c(O)c1	Active

species on record: Homo sapiens; assay: Inhibition of human elastase at 100 uM; conditions: not given

SMILES	inhibition
C[C@@H](O)[C@H](NC(=O)c1ccc(OCc2ccccc2)cc1)C(=O)N[C@@H](CCc1ccccc1)C(=O)NCc1ccccc1	Active
C=CCNC(=O)[C@H](CCc1ccccc1)NC(=O)[C@@H](NC(=O)c1ccc(OCc2ccccc2)cc1)[C@@H](C)O	Active
COc1ccc(CNC(=O)[C@@H](NC(=O)[C@H](Cc2cc(OC)c(OC)c(OC)c2)NC(=O)Cc2cccc(Oc3ccccc3)c2)C(C)C)c(O)c1	Active

biological target: Plasminogen (Homo sapiens) (UniProt P00747); assay: Inhibition of human plasmin at 100 uM; conditions: not given
Sequence (P00747 97-580 limits assumed): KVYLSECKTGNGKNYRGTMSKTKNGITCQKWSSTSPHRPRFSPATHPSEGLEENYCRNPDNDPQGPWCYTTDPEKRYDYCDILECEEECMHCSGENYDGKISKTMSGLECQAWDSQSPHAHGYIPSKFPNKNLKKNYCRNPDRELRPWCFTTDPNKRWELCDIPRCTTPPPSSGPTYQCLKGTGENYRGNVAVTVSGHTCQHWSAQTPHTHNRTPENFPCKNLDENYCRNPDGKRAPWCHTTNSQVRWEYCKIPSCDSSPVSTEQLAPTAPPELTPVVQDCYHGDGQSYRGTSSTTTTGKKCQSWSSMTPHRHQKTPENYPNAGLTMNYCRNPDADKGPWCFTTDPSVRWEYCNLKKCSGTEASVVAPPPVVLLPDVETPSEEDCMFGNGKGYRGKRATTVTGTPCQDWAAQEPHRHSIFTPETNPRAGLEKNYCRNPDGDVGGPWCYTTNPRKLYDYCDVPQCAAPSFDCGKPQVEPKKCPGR
Sequence (P00747 581-810 limits assumed): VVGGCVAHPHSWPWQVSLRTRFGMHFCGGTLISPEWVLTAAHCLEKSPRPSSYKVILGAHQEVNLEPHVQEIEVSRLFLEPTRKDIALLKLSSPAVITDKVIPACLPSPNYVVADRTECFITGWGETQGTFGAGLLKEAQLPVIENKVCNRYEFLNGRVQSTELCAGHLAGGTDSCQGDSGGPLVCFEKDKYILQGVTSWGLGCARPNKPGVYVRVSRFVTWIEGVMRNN

SMILES	inhibition
C[C@@H](O)[C@H](NC(=O)c1ccc(OCc2ccccc2)cc1)C(=O)N[C@@H](CCc1ccccc1)C(=O)NCc1ccccc1	Active
C=CCNC(=O)[C@H](CCc1ccccc1)NC(=O)[C@@H](NC(=O)c1ccc(OCc2ccccc2)cc1)[C@@H](C)O	Active
COc1ccc(CNC(=O)[C@@H](NC(=O)[C@H](Cc2cc(OC)c(OC)c(OC)c2)NC(=O)Cc2cccc(Oc3ccccc3)c2)C(C)C)c(O)c1	Active

biological target: Prothrombin (Homo sapiens) (UniProt P00734); assay: Inhibition of human thrombin at 100 uM; conditions: not given

SMILES	inhibition
C[C@@H](O)[C@H](NC(=O)c1ccc(OCc2ccccc2)cc1)C(=O)N[C@@H](CCc1ccccc1)C(=O)NCc1ccccc1	Active
C=CCNC(=O)[C@H](CCc1ccccc1)NC(=O)[C@@H](NC(=O)c1ccc(OCc2ccccc2)cc1)[C@@H](C)O	Active
COc1ccc(CNC(=O)[C@@H](NC(=O)[C@H](Cc2cc(OC)c(OC)c(OC)c2)NC(=O)Cc2cccc(Oc3ccccc3)c2)C(C)C)c(O)c1	Active

biological target: Tissue-type plasminogen activator (Homo sapiens) (UniProt P00750); assay: Inhibition of tissue plasminogen activator at 100 uM; conditions: not given
Sequence (P00750 36-562 limits assumed): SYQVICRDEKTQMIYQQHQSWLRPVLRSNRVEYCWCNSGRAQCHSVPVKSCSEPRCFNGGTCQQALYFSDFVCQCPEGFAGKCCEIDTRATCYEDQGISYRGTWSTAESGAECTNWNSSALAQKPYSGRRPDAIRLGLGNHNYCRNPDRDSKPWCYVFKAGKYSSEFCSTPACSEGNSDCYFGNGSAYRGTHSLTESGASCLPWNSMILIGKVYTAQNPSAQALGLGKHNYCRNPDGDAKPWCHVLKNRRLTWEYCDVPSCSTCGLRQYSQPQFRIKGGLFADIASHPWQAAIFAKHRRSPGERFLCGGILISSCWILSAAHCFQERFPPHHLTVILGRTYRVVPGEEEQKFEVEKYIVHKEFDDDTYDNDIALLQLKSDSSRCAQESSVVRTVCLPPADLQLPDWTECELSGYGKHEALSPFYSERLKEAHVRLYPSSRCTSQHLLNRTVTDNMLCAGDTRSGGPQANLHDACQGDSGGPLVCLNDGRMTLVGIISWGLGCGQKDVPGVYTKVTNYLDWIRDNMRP

SMILES	inhibition
C[C@@H](O)[C@H](NC(=O)c1ccc(OCc2ccccc2)cc1)C(=O)N[C@@H](CCc1ccccc1)C(=O)NCc1ccccc1	Active
C=CCNC(=O)[C@H](CCc1ccccc1)NC(=O)[C@@H](NC(=O)c1ccc(OCc2ccccc2)cc1)[C@@H](C)O	Active
COc1ccc(CNC(=O)[C@@H](NC(=O)[C@H](Cc2cc(OC)c(OC)c(OC)c2)NC(=O)Cc2cccc(Oc3ccccc3)c2)C(C)C)c(O)c1	Active

biological target: Trypsin (Homo sapiens) (UniProt P07477+P07478+P35030); assay: Inhibition of human trypsin at 100 uM; type: protein assay; conditions: not given

SMILES	inhibition
C[C@@H](O)[C@H](NC(=O)c1ccc(OCc2ccccc2)cc1)C(=O)N[C@@H](CCc1ccccc1)C(=O)NCc1ccccc1	Active
C=CCNC(=O)[C@H](CCc1ccccc1)NC(=O)[C@@H](NC(=O)c1ccc(OCc2ccccc2)cc1)[C@@H](C)O	Active
COc1ccc(CNC(=O)[C@@H](NC(=O)[C@H](Cc2cc(OC)c(OC)c(OC)c2)NC(=O)Cc2cccc(Oc3ccccc3)c2)C(C)C)c(O)c1	Active

biological target: T2, Calpain-1 catalytic subunit (Homo sapiens) (UniProt P07384); assay: Inhibition of human calpain 1 at 100 uM; conditions: not given
T2 sequence (whole entry): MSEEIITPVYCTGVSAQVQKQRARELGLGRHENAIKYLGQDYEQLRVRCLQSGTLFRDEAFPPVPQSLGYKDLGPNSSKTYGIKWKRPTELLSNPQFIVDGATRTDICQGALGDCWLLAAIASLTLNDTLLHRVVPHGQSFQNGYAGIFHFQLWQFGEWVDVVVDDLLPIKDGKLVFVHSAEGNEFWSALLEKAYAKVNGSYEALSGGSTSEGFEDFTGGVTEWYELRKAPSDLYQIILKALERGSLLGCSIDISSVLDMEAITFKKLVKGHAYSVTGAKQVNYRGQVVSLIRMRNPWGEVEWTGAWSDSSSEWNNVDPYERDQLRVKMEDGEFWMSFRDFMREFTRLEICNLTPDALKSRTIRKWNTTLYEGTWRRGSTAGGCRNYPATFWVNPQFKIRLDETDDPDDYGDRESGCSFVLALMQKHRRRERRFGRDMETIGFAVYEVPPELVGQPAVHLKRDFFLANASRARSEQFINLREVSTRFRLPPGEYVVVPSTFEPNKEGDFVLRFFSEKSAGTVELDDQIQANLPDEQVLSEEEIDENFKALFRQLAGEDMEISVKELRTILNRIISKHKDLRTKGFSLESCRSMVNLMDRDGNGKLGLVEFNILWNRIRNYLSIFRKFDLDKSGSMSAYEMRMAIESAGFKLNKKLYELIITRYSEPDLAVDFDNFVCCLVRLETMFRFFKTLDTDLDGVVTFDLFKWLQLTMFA

SMILES	inhibition
C[C@@H](O)[C@H](NC(=O)c1ccc(OCc2ccccc2)cc1)C(=O)N[C@@H](CCc1ccccc1)C(=O)NCc1ccccc1	Active
C=CCNC(=O)[C@H](CCc1ccccc1)NC(=O)[C@@H](NC(=O)c1ccc(OCc2ccccc2)cc1)[C@@H](C)O	Active
COc1ccc(CNC(=O)[C@@H](NC(=O)[C@H](Cc2cc(OC)c(OC)c(OC)c2)NC(=O)Cc2cccc(Oc3ccccc3)c2)C(C)C)c(O)c1	Active
